Experimental data published in ChEMBL document CHEMBL1671752, “Genotypic characterization of UL23 thymidine kinase and UL30 DNA polymerase of clinical isolates of herpes simplex virus: natural polymorphism and mutations associated with resistance to antivirals” (Antimicrob Agents Chemother, 2010).

What was measured:
Human alphaherpesvirus 2 [1] = assay: Antiviral activity against Herpes simplex virus 2 isolate 20 harboring G39E, -1C 467 = Stop 183 mutations in thymidine kinase and A9T, P15S, L60P, E139K, T801P mutations in DNA polymerase infected in african green monkey Vero cells by plaque reduction assay; type: functional, organism-based; details: Human alphaherpesvirus 2, isolate 20, Vero
Outline: (§1)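 EC50 by plaque reduction assay in Vero cells against acyclovir and foscarnet. Vero cells grown in RPMI 1640 with 2% fetal bovine serum, 2 mM glutamine, 20 μg/ml vancomycin and 20 μg/ml amikacin. KOS (HSV-1) and gHSV2 (HSV-2) run as susceptible controls in each assay. […] HSV type confirmed by immunofluorescence with type-specific monoclonal antibodies.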

Human alphaherpesvirus 2 [2] = assay: Antiviral activity against Herpes simplex virus 2 isolate 16 harboring D137Stop mutations in thymidine kinase and A9T, P15S, L60P mutations in DNA polymerase infected in african green monkey Vero cells by plaque reduction assay; type: functional, organism-based; details: Human alphaherpesvirus 2, isolate 16, Vero; outline: as §1
Human alphaherpesvirus 2 [3] = assay: Antiviral activity against Herpes simplex virus 2 isolate 12 harboring G39E, N78D, L140F, S66P, A72S mutations in thymidine kinase and A9T, P15S, L60P mutations in DNA polymerase infected in african green monkey Vero cells by plaque reduction assay; type: functional, organism-based; details: Human alphaherpesvirus 2, isolate 12, Vero; outline: as §1
Human alphaherpesvirus 2 [4] = assay: Antiviral activity against Herpes simplex virus 2 isolate 25 harboring I101S mutations in thymidine kinase and D785N, V544A mutations in DNA polymerase infected in african green monkey Vero cells by plaque reduction assay; type: functional, organism-based; details: Human alphaherpesvirus 2, isolate 25, Vero; outline: as §1
Human alphaherpesvirus 2 [5] = assay: Antiviral activity against Herpes simplex virus 2 isolate 19 harboring G39E, +2G 439-440 = Stop 184 mutations in thymidine kinase and A9T, P15S, L60P, del, DGDE683-686 mutations in DNA polymerase infected in african green monkey Vero cells by plaque reduction assay; type: functional, organism-based; details: Human alphaherpesvirus 2, isolate 19, Vero; outline: as §1
Human alphaherpesvirus 1 [6] = assay: Antiviral activity against Herpes simplex virus 1 isolate 9 harboring N23S, K36E, R89Q, +1G 437-438 = Stop 228 mutations in thymidine kinase and S33G, A330R, V905M, A1203T, T1208A mutations in DNA polymerase infected in african green monkey Vero cells by plaque reduction assay; type: functional, organism-based; details: Human alphaherpesvirus 1, isolate 9, Vero; outline: as §1
Human alphaherpesvirus 1 [7] = assay: Antiviral activity against Herpes simplex virus 1 isolate 8 harboring N23S, K36E, R89Q, +1G 437-438 = Stop 228 mutations in thymidine kinase and A330R, P875S, V905M, P1124H, T1208A mutations in DNA polymerase infected in african green monkey Vero cells by plaque reduction assay; type: functional, organism-based; details: Human alphaherpesvirus 1, isolate 8, Vero; outline: as §1
Human alphaherpesvirus 1 [8] = assay: Antiviral activity against Herpes simplex virus 1 isolate 1 harboring C6G N23S K36E L42P G240E A265T and A207P mutations in thymidine kinase and S33G, A330R, N425T, V905M mutations in DNA polymerase infected in african green monkey Vero cells by plaque reduction assay; type: functional, organism-based; details: Human alphaherpesvirus 1, isolate 1, Vero; outline: as §1
Human alphaherpesvirus 2 [9] = assay: Antiviral activity against Herpes simplex virus 2 isolate 14 harboring G39E, N78D, M70R mutations in thymidine kinase and A724V mutations in DNA polymerase infected in african green monkey Vero cells by plaque reduction assay; type: functional, organism-based; details: Human alphaherpesvirus 2, isolate 14, Vero; outline: as §1
Human alphaherpesvirus 1 [10] = assay: Antiviral activity against Herpes simplex virus 1 isolate 2 harboring C6G, N23S, K36E, R41H, A192V, A265T, L170P mutations in thymidine kinase and S33G, A330R, V905M, T1208A mutations in DNA polymerase infected in african green monkey Vero cells by plaque reduction assay; details: Human alphaherpesvirus 1, isolate 2, Vero
Human alphaherpesvirus 1 [11] = assay: Antiviral activity against Herpes simplex virus 1 isolate 10 harboring N23S, K36E, R89Q, A265T C336Y mutations in thymidine kinase and S33G, A330R, V905M mutations in DNA polymerase infected in african green monkey Vero cells by plaque reduction assay; type: functional, organism-based; details: Human alphaherpesvirus 1, isolate 10, Vero; outline: as §1
Human alphaherpesvirus 2 [12] = assay: Antiviral activity against Herpes simplex virus 2 isolate 15 harboring R221H mutations in thymidine kinase and A9T, P15S, L60P mutations in DNA polymerase infected in african green monkey Vero cells by plaque reduction assay; type: functional, organism-based; details: Human alphaherpesvirus 2, isolate 15, Vero; outline: as §1
Human alphaherpesvirus 2 [13] = assay: Antiviral activity against Herpes simplex virus 2 isolate 22 harboring G39E, N78D, L140F, +1G 439-440 = Stop 229 mutations in thymidine kinase and A9T, P15S, L60P, E678G, Y823C mutations in DNA polymerase infected in african green monkey Vero cells by plaque reduction assay; type: functional, organism-based; details: Human alphaherpesvirus 2, isolate 22, Vero; outline: as §1
Human alphaherpesvirus 1 [14] = assay: Antiviral activity against Herpes simplex virus 1 isolate 5 harboring N23S, K36E, A192V, G251C, A265T, V267L, P268T, -1G 856 = frameshift mutations in thymidine kinase and A330R, V905M, T1208A, H98Y mutations in DNA polymerase infected in african green monkey Vero cells by plaque reduction assay; type: functional, organism-based; details: Human alphaherpesvirus 1, isolate 5, Vero; outline: as §1
Human alphaherpesvirus 2 [15] = assay: Antiviral activity against Herpes simplex virus 2 isolate 23 harboring G39E, N78D, L140F, +1G 439-440 = Stop 229 mutations in thymidine kinase and A9T, P15S, L60P, I291V mutations in DNA polymerase infected in african green monkey Vero cells by plaque reduction assay; type: functional, organism-based; details: Human alphaherpesvirus 2, isolate 23, Vero; outline: as §1
Human alphaherpesvirus 1 [16] = assay: Antiviral activity against Herpes simplex virus 1 isolate 6 harboring N23S, K36E, R89Q, +1G 437-438 = Stop 225 mutations in thymidine kinase and S33G, A330R, A646T, S1123L, P1124H, T1208A, R1229I mutations in DNA polymerase infected in african green monkey Vero cells by plaque reduction assay; type: functional, organism-based; details: Human alphaherpesvirus 1, isolate 6, Vero; outline: as §1
Human alphaherpesvirus 2 [17] = assay: Antiviral activity against Herpes simplex virus 2 isolate 18 harboring A27T, G39E, N78D, -1C 556 = Stop 263, S29A mutations in thymidine kinase and A9T, P15S, L60P, E678G, del, DD676-677 mutations in DNA polymerase infected in african green monkey Vero cells by plaque reduction assay; type: functional, organism-based; details: Human alphaherpesvirus 2, isolate 18, Vero; outline: as §1
Human alphaherpesvirus 1 [18] = assay: Antiviral activity against Herpes simplex virus 1 isolate 3 harboring N23S, K36E, R89Q, A265T, Y53D mutations in thymidine kinase and S33G, A330R, V905M, E1005K mutations in DNA polymerase infected in african green monkey Vero cells by plaque reduction assay; type: functional, organism-based; details: Human alphaherpesvirus 1, isolate 3, Vero; outline: as §1
Human alphaherpesvirus 1 [19] = assay: Antiviral activity against Herpes simplex virus 1 isolate 11 harboring N23S, K36E, G251C, A265T, P268T, R176W mutations in thymidine kinase and S33G, A330R, P1124H, T1208A, S724N, V117L, L267M mutations in DNA polymerase infected in african green monkey Vero cells by plaque reduction assay; type: functional, organism-based; details: Human alphaherpesvirus 1, isolate 11, Vero; outline: as §1
Human alphaherpesvirus 1 [20] = assay: Antiviral activity against Herpes simplex virus 1 isolate 4 harboring N23S, K36E -1C 553 = frameshift mutations in thymidine kinase and S33G, A330R, A899V, L1188F mutations in DNA polymerase infected in african green monkey Vero cells by plaque reduction assay; type: functional, organism-based; details: Human alphaherpesvirus 1, isolate 4, Vero; outline: as §1
Human alphaherpesvirus 2 [21] = assay: Antiviral activity against Herpes simplex virus 2 isolate 24 harboring G39E, -1G 440 = Stop 229 mutations in thymidine kinase and A9T, P15S, L60P, E139K, H837R mutations in DNA polymerase infected in african green monkey Vero cells by plaque reduction assay; type: functional, organism-based; details: Human alphaherpesvirus 2, isolate 24, Vero; outline: as §1
Human alphaherpesvirus 1 [22] = assay: Antiviral activity against Herpes simplex virus 1 isolate 7 harboring N23S, K36E, R89Q, +1C 464-465 = Stop 228 mutations in thymidine kinase and S33G, A330R, P1124H, T1208A, A870G mutations in DNA polymerase infected in african green monkey Vero cells by plaque reduction assay; type: functional, organism-based; details: Human alphaherpesvirus 1, isolate 7, Vero; outline: as §1
Human alphaherpesvirus 2 [23] = assay: Antiviral activity against Herpes simplex virus 2 isolate 21 harboring G39E, N78D, L140F, -1C 452 = Stop 183 mutations in thymidine kinase and P15S, L60P, E678G mutations in DNA polymerase infected in african green monkey Vero cells by plaque reduction assay; type: functional, organism-based; details: Human alphaherpesvirus 2, isolate 21, Vero; outline: as §1
Human alphaherpesvirus 2 [24] = assay: Antiviral activity against Herpes simplex virus 2 isolate 17 harboring G39E, N78D Q222Stop mutations in thymidine kinase and A9T, P15S, L60P, T801P mutations in DNA polymerase infected in african green monkey Vero cells by plaque reduction assay; type: functional, organism-based; details: Human alphaherpesvirus 2, isolate 17, Vero; outline: as §1
Human alphaherpesvirus 2 [25] = assay: Antiviral activity against Herpes simplex virus 2 isolate 13 harboring, M183I mutations in thymidine kinase and A9T, P15S, R41H, L60P, E139K, A232T mutations in DNA polymerase infected in african green monkey Vero cells by plaque reduction assay; type: functional, organism-based; details: Human alphaherpesvirus 2, isolate 13, Vero; outline: as §1

SMILES	EC50 (Human alphaherpesvirus 2 [1]) [µM]	EC50 (Human alphaherpesvirus 2 [2]) [µM]	EC50 (Human alphaherpesvirus 2 [3]) [µM]	EC50 (Human alphaherpesvirus 2 [4]) [µM]	EC50 (Human alphaherpesvirus 2 [5]) [µM]	EC50 (Human alphaherpesvirus 1 [6]) [µM]	EC50 (Human alphaherpesvirus 1 [7]) [µM]	EC50 (Human alphaherpesvirus 1 [8]) [µM]	EC50 (Human alphaherpesvirus 2 [9]) [µM]	EC50 (Human alphaherpesvirus 1 [10]) [µM]	EC50 (Human alphaherpesvirus 1 [11]) [µM]	EC50 (Human alphaherpesvirus 2 [12]) [µM]	EC50 (Human alphaherpesvirus 2 [13]) [µM]	EC50 (Human alphaherpesvirus 1 [14]) [µM]	EC50 (Human alphaherpesvirus 2 [15]) [µM]	EC50 (Human alphaherpesvirus 1 [16]) [µM]	EC50 (Human alphaherpesvirus 2 [17]) [µM]	EC50 (Human alphaherpesvirus 1 [18]) [µM]	EC50 (Human alphaherpesvirus 1 [19]) [µM]	EC50 (Human alphaherpesvirus 1 [20]) [µM]	other results
Nc1nc2c(ncn2COCCO)c(=O)[nH]1 [ACYCLOVIR]	> 50	> 50	43	42	> 50	> 50	10	> 50	24	11	22	11	> 50	16	> 50	26	18	35	> 50	16	EC50 (Human alphaherpesvirus 2 [21]): > 50 µM; EC50 (Human alphaherpesvirus 1 [22]): 31 µM; EC50 (Human alphaherpesvirus 2 [23]): > 50 µM; EC50 (Human alphaherpesvirus 2 [24]): > 50 µM; EC50 (Human alphaherpesvirus 2 [25]): 33 µM
O=C(O)P(=O)(O)O [FOSCARNET]	< 66	< 66	< 66	145	< 66	106	< 66	< 66	92	< 66	< 66	99	76	< 66	< 66	< 66	< 66	< 66	644	< 66	EC50 (Human alphaherpesvirus 2 [21]): < 66 µM; EC50 (Human alphaherpesvirus 1 [22]): < 66 µM; EC50 (Human alphaherpesvirus 2 [23]): 89 µM; EC50 (Human alphaherpesvirus 2 [24]): < 66 µM; EC50 (Human alphaherpesvirus 2 [25]): < 66 µM
